Ecoli rRNA inh: reduced GFP signal of wild-type E. coli, primary screen, bacterial rRNA inhibitor project, GFP/RFP fluorescence, OD600, single point | E. coli WT GFP vs humanized-ribosome RFP mutants, 24 h; active compounds read low; DMSO median 0, no signal -100 | GFP signal change (wild-type ribosome), % (test concentration not listed) | 350,000 tested, 1.6% active | AID 720706, 2013;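 active means significant combined selectivity score with lowered wild-type GFP, culture density cut under 30%, mutant RFP and density less affected; inactive means any of these conditions unmet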
SIRT5 inh: SIRT5 desuccinylase inhibitors, primary screen, biochemical, fluorescence imaging, single point, set 5 | NAD-dependent protein deacylase sirtuin-5, mitochondrial (Homo sapiens), Q9NXA8 | Purified SirT5, succinyl-peptide AMC, trypsin-coupled fluorescence | inhibition, % at 15 µM | 330,000 tested, 1.1% active; in the data active means inhibition above about 15%
Target sequence (Q9NXA8 whole entry, looked up): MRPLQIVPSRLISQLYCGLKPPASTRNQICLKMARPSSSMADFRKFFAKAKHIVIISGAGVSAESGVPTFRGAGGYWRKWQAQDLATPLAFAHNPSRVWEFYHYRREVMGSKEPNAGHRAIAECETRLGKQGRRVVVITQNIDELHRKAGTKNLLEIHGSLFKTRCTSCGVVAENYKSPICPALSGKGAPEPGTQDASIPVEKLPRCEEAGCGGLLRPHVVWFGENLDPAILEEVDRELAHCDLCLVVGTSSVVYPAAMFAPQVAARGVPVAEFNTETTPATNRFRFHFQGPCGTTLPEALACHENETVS
PGC1a acetyl inh: inhibitors of PGC1a acetylation signal, primary screen, cell-based, U2OS, AlphaScreen, inhibitor mode. AlphaScreen anti-acetyl-lysine; with virally co-expressed GCN5 acetyltransferase. inhibition, % at 15.6 µM. 350,000 tested, 0.17% active;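 active means every replicate shows inhibition of at least 40%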;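 further: 0% = neutral control wells and 100% = positive control wells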
Statin myotox sup: suppressors of statin myotoxicity in C2C12 myotubes, primary screen, cell-based, single point, plate reader | 330,000 tested, 0.78% active | rescue of ATP level, % at 7.49 µM | C2C12 myotubes + simvastatin, ATP luminescence, 48 h; scaled: DMSO 0, geranylgeraniol control 100;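 active means mean ATP rescue above about 67%, or every replicate alone reaching that limit, limit read from the data, passing the limit was not always enough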;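 further: myotubes were challenged with 10 µM simvastatin during compound exposure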
Cneo AK release: Cryptococcus neoformans cell lysis inducers, primary screen, AK release luminescence, single concentration; C. neoformans lysis, adenylate kinase release luminescence, 4 h; normalised: neutral wells 0, clomiphene wells 100; AID 651654, 2012; 360,000 tested, 0.2% active; lysis activity, % at 15 µM;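 active means mean lysis activity across replicates of at least 80%, whatever share of replicates individually reach that level; inactive means mean lysis activity below 80%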
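Assay system: C. neoformans cells. Amount: yeast cell density of 5 × 10^6 cells/mL. Technique: AK luminescence. Buffer or medium: YPD. Times: static 4 h at 37 °C with compound, 1 h detection. Dosing: single-point compound dose. Read-out: lysis from increased AK signal.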
S100A4 MyoIIA: inhibitors of S100A4-myosin IIA peptide binding, primary screen, biochemical, fluorescence polarization, TAMRA-MyoIIA peptide; 360,000 tested, 0.14% active; inhibition, % at 10.7 µM; AID 652163, 2013;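 active means mean inhibition of at least 70% across replicates, with every replicate also reaching that level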
Target sequence (P26447 whole entry, looked up): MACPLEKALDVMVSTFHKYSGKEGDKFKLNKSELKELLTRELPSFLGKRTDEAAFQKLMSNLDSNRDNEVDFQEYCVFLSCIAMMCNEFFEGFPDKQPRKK
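Material: human S100A4 monomer with TAMRA-labelled myosin IIA peptide; buffer or medium: HEPES pH 7.2 with CaCl2, KCl, NaCl, DTT, Triton; compound dosing: one concentration per compound; schedule: 5 min incubation before reading; benchmarks: neutral control DMSO, positive control TFP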
Starred values were filed as active, the others as inactive; x = not tested or not shown. Compounds with a hit are over-represented: about 3% of the library has one in this group of screens.

SMILES	Ecoli rRNA inh	SIRT5 inh	PGC1a acetyl inh	Statin myotox sup	Cneo AK release	S100A4 MyoIIA
Cc1cc(C)c(NC(=S)NC(=O)c2ccccc2)cc1C	0	-2	x	x	2	4
CN1c2ccc(C#Cc3cccnc3)cc2[C@@H]2[C@@H](CCN2S(=O)(=O)c2cccc(F)c2)[C@@H]1CO	-2	8	-5	-33	45	19
O=C(O)COc1c(-c2ccccc2)oc2ccccc2c1=O	x	x	1	75*	6	x
O=C1SCCN1N=Cc1ccc([N+](=O)[O-])o1	5	22*	3	10	1	-10
CN1C(=O)c2cc(NS(=O)(=O)c3ccc(Cl)cc3)ccc2OC[C@@H]2O[C@H](CC(=O)N3CCc4ccccc4C3)CC[C@H]21	-4	6	-18	109*	-5	-6
COc1ccc(-c2cn(CC[C@H]3CC[C@@H](NC(=O)Nc4ccc(F)cc4)[C@H](CO)O3)nn2)cc1	-5	-2	x	x	x	3
C[C@@H]1CN([C@@H](C)CO)C(=O)c2cc(C#C[C@@H](C)O)cnc2O[C@@H]1CN(C)Cc1cccc(F)c1	2	-2	1	3	2	4
CCn1c(=S)sc2c(=O)n(-c3ccccc3)c(=S)[nH]c21	-30*	4	-6	x	x	4
C[C@H]1CN([C@@H](C)CO)C(=O)c2cc(NC(=O)Nc3ccc(F)cc3)ccc2O[C@@H]1CN(C)S(C)(=O)=O	1	2	-1	6	100*	-3
COC(=O)c1ccc2nc(-c3ccc(C)cc3)c(Cc3ccccc3)n2c1	6	24*	x	x	x	-9
CN(C)S(=O)(=O)c1ccc(-c2csc(N/N=C/c3ccco3)n2)cc1	-20*	-4	7	x	x	-3
COc1ccc(C(=O)Nc2cccc(/C=C(\CCC(=O)O)c3nc4ccccc4s3)c2)cc1	-19	1	3	-10	-2	6
CCOC(=O)c1ccc(NC(=O)c2ccc(NC(=O)c3ccccc3)cc2)cc1	x	x	2	6	1	x
CO[C@H]1CN(C)C(=O)c2ccc(NC(=O)Nc3ccc(Cl)c(Cl)c3)cc2OC[C@H](C)NC[C@@H]1C	-60	11	x	-59	41	-3
COc1ccc(NC(=O)N[C@@H]2CC[C@H](CCNC(=O)Cc3ccncc3)O[C@H]2CO)cc1	7	-3	0	5	-1	6
C[C@@H]1CN([C@@H](C)CO)C(=O)c2cccc(NC(=O)Nc3ccc(F)cc3)c2O[C@H]1CN(C)Cc1ccc(Oc2ccccc2)cc1	-9	5	-3	0	0	4
COc1cccc(CNC(=O)C[C@@H]2CC[C@@H](NC(=O)C3CC3)[C@H](CO)O2)c1	1	5	6	-4	-2	7
COc1ccc(S(=O)(=O)Nc2cccc3c2O[C@H](CN(C)S(=O)(=O)c2ccc(Cl)cc2)[C@H](C)CN([C@@H](C)CO)C3=O)cc1	1	2	5	91*	-3	-38
CO[C@H]1CN(C)C(=O)c2ccc(NC(=O)Nc3cc(F)ccc3F)cc2OC[C@@H](C)N(C(=O)c2cnccn2)C[C@H]1C	-4	4	21	4	49	-1
O=C1C(C=NCCCN2CCOCC2)=C(O)c2ccccc21	0	4	14	124*	0	-4
CCOC(=O)c1ccc(NC(=S)NCc2cccnc2)cc1	-25	0	-12	2	3	1
N=C1/C(=C\c2coc3ccccc3c2=O)C(=O)N=C2SC(c3ccncc3)=NN12	-15*	-5	3	x	-7	-12
COc1ccc2c(c1)N(C)C(=O)CC(c1ccccc1)=N2	x	x	-2	108*	1	x
C[C@H](CO)N1C[C@H](C)[C@H](CN(C)Cc2ccccc2)OCCCC[C@H](C)Oc2ccc(NC(=O)Nc3ccc(C(F)(F)F)cc3)cc2C1=O	x	3	-3	x	3	-1
COc1ccccc1NC(=O)Nc1ccc2c(c1)C(=O)N(C)C[C@H](OC)[C@H](C)CN(C)[C@@H](C)CO2	1	5	-1	13	-1	25
SMILES	Ecoli rRNA inh	SIRT5 inh	PGC1a acetyl inh	Statin myotox sup	Cneo AK release	S100A4 MyoIIA
C[C@@H](O)C#Cc1cnc2c(c1)C(=O)N([C@@H](C)CO)C[C@H](C)[C@@H](CN(C)Cc1cccc(C(=O)O)c1)O2	3	-1	-4	13	2	-5
CCOC(=O)Cn1c(=O)oc2cc(S(=O)(=O)N(C)c3cccc(C)c3)ccc21	-22*	x	-5	x	x	-6
NC(=S)N/N=C/c1ccc(-c2cc(Cl)ccc2Cl)o1	-21*	-3	x	-25	111*	2
CO[C@@H]1CN(C)C(=O)c2ccc(NS(C)(=O)=O)cc2OC[C@@H](C)N(C)C[C@@H]1C	1	1	-1	4	-3	43
COCC#Cc1ccc2c(c1)O[C@@H](CN(C)C(=O)Nc1ccc(OC)cc1)[C@H](C)CN([C@@H](C)CO)S2(=O)=O	-10	4	-2	15	-2	-7
CCCCCCCCC(=O)O	x	x	66*	-3	-1	x
Cc1cc(C)nc(-n2nc(C)c(Sc3ccc(F)cc3)c2N)n1	-40*	-1	-6	-7	3	0
C[C@H](CO)N1C[C@H](C)[C@@H](CN(C)C(=O)CCC(F)(F)F)OCCCC[C@H](C)Oc2ccc(NC(=O)Cc3ccccc3)cc2C1=O	-1	2	9	x	0	-44
NS(=O)(=O)c1cccc(NC(=O)COC(=O)c2ccccc2C(=O)c2ccccc2)c1	-32*	-1	x	-4	-1	0
COc1cccc2cc(C(=O)C3=C(O)C(=O)N(c4cc(C)on4)C3c3cccs3)oc12 (stereo not drawn)	-26*	5	x	x	-1	-3
CN(C)CC#Cc1ccc([C@H]2[C@H]3CN(C(=O)Cc4cccnc4)CC(=O)N3[C@H]2CO)cc1	7	x	x	x	x	x
COc1ccccc1C#Cc1ccc2c(c1)O[C@H](CN(C)Cc1ccccc1)[C@H](C)CN([C@@H](C)CO)S2(=O)=O	0	3	-19	-53	5	3
Cc1ccc(-c2cc(C(=O)NNC(=O)c3csc(N4CCOCC4)n3)c3ccccc3n2)cc1	-19*	-2	-13	-1	-4	-1
O=C(Nc1c(-c2ccccc2)[nH][nH]c1=O)c1ccc(-c2ccccc2)cc1	-14*	x	x	x	x	-1
CC(C)NC(=O)Nc1ccc2c(c1)C(=O)N([C@H](C)CO)C[C@@H](C)[C@H](CN(C)S(=O)(=O)c1ccc(F)cc1)O2	-2	-2	3	-12	-2	1
C[C@H](CO)N1C[C@H](C)[C@@H](CN(C)C(=O)C2CCCCC2)Oc2ncc(C#CC3CCCCC3)cc2C1=O	3	x	x	x	x	x

Source: PubChem (Broad Institute)
